Laboratory results taken from article PMC10061538 (ACS Omega, 2023).

Assays:
CYP2A6 [1] = molecular target: T1, CYP2A6 (Homo sapiens, UniProt P11509); settings: 50 μM tranylcypromine pretreatment 1 h, then 100 μM coumarin 1 h
T1 sequence (P11509 1-494): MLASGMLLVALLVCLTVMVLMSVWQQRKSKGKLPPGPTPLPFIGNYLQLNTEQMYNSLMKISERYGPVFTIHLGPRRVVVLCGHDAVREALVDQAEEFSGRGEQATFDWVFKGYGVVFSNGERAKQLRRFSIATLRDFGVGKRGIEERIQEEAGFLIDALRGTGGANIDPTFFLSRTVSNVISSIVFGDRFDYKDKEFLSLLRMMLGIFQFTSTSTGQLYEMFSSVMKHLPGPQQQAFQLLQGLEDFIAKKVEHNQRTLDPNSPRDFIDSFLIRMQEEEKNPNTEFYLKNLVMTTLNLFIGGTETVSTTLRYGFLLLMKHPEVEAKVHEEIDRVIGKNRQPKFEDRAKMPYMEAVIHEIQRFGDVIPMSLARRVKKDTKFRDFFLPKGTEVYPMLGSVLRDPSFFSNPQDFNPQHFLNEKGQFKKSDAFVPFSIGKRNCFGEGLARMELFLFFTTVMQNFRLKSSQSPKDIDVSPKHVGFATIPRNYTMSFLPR

CYP2A6 [2] = molecular target: T1, CYP2A6; assay: Cellular CYP2A6 inhibition screening; assay type: cell-based; settings: for inhibition of cellular CYP2A6: flavoring agent at 500 μM
[3] = system: CYP2A6-transduced BEAS-2B cells; assay: Cell viability by LDH release; assay type: cell-based; settings: flavoring agent at 500 μM, 2 h total exposure, 50 μM coumarin, Figure S4
Outline: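 CYP2A6-transduced BEAS-2B cells were grown to confluence in KGM and switched to KBM. They were exposed to flavoring agent at 500 μM for 1 h, then coumarin was added to 50 μM, for 2 h total, in triplicate wells. Medium was incubated 30 min with tetrazolium substrate and read at 490 nm absorbance. Maximal LDH was set by lysis buffer.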

inhibition of cellular CYP2A6 (CYP2A6 [2])	SMILES	fluorescence (7-hydroxycoumarin formation) in CYP2A6-transduced cells (CYP2A6 [1])	IC50 (CYP2A6 [2]) [µM]	mean percent of maximal LDH [3] [%]
–	Cl.N[C@@H]1C[C@H]1c1ccccc1 (relative stereo) [tranylcypromine, trans-2-Phenylcyclopropylamine hydrochloride]	strongly reduced	–	–
–	O=Cc1ccccc1 [benzaldehyde]	–	7.6	8.9
–	O=C/C=C/c1ccccc1 [cinnamaldehyde, trans-cinnamaldehyde]	–	7.4	6.6
negligible inhibition	CC(=O)OCCC(C)C [isoamyl acetate]	–	> 500	–
near-maximal inhibition	COc1cc(C=O)ccc1O [vanillin]	–	200	–
